# Laboratory results reported in PubChem BioAssay AID651654 (Broad Institute, 2012).
# Hit rate of the full screen: of about 360,000 compounds, about 740 (0.21%) were called active. The full list was thinned out, with actives kept by preference. A number with no mark means an inactive call.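 How the source made its calls: active means mean lysis activity across replicates of at least 80%, whatever share of replicates individually reach that level; inactive means mean lysis activity below 80%.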
# Test: fungicidal lysis via adenylate kinase leakage – AK release luminescence, single concentration, primary screen (AID 651654)
# Conditions: C. neoformans lysis, 4 h, at 15 µM, hits give high values, normalised: neutral wells 0, clomiphene wells 100
# In short: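 Material: C. neoformans cells | Amount: Yeast cell density of 5 × 10^6 cells/mL | Medium: Fresh YPD growth medium | Dosing: Single dose | Times: Static 4 h at 37 °C with compound, 1 h detection | Detection: AK luminescence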
row,Structure (SMILES),lysis activity
1,CO[C@@H]1CN(C)C(=O)c2cc(NC(=O)c3ccccc3)ccc2OC[C@@H](C)N(C(C)=O)C[C@@H]1C,-6.13%
2,COCC(=O)Nc1ccc2c(c1)OC[C@H](C)N(C(=O)c1ccccn1)C[C@@H](C)[C@H](OC)CN(C)C2=O,0.52%
3,COc1ccc(NC(=O)Nc2ccc3c(c2)C(=O)N([C@H](C)CO)C[C@@H](C)[C@H](CN(C)C(=O)Nc2ccc(C(F)(F)F)cc2)OCCCC[C@@H](C)O3)cc1,1.63%
4,C[C@@H]1CN([C@@H](C)CO)C(=O)c2cc(NC(=O)Nc3ccc(F)cc3)ccc2O[C@H]1CN(C)CC1CCCCC1,-0.073%
5,Cc1ccc(S(=O)(=O)Nc2ccc3c(c2)C(=O)N([C@@H](C)CO)C[C@H](C)[C@H](CN(C)C(=O)Nc2ccc(C(F)(F)F)cc2)O3)cc1,100% (active)
6,Cn1cnc(CCNC(=O)C[C@@H]2CC[C@@H]3[C@H](COC[C@@H](O)CN3C(=O)Nc3ccccc3)O2)c1,1.75%
7,O=C(C[C@H]1CC[C@H](NC(=O)C2CCC2)[C@@H](CO)O1)Nc1nccs1,5.79%
8,C[C@H]1CCCCO[C@H](CN(C)S(=O)(=O)c2cn(C)cn2)[C@@H](C)CN([C@@H](C)CO)C(=O)c2cc(NC(=O)C3CCCCC3)ccc2O1,-1.38%
9,C[C@@H]1CCCCO[C@H](CN(C)C(=O)Nc2ccc(C(F)(F)F)cc2)[C@@H](C)CN([C@@H](C)CO)C(=O)c2cc(NC(=O)Nc3cccc4ccccc34)ccc2O1,-0.038%
10,Cc1ccc(-c2cnc3c(c2)C(=O)N([C@@H](C)CO)C[C@H](C)[C@H](CN(C)C(=O)c2cccnc2)O3)cc1,-0.96%
11,COc1cccc(S(=O)(=O)N2C[C@@H](O)COC[C@H]3O[C@@H](CC(=O)N4CCOCC4)CC[C@@H]32)c1,2.85%
12,O=C(C[C@@H]1C=C[C@@H](NC(=O)c2ccc3c(c2)OCO3)[C@H](CO)O1)NC1Cc2ccccc2C1,1.22%
13,O=C(c1ccncc1)N1CC[C@@H]2[C@H]1c1cc(Br)ccc1N[C@@H]2CO,-16.8%
14,CO[C@@H](CN(C)C(=O)c1cnccn1)[C@@H](C)CN([C@@H](C)CO)S(=O)(=O)c1ccc(F)cc1,59.1%
15,COc1ccc(S(=O)(=O)Nc2ccc3c(c2)C(=O)N([C@@H](C)CO)C[C@H](C)[C@@H](CN(C)C(=O)Nc2ccc4c(c2)OCO4)OCCCC[C@@H](C)O3)cc1,49.4%
16,CCC(=O)Nc1ccc2c(c1)C(=O)N(C)[C@H]1CC[C@H](CC(=O)NC3Cc4ccccc4C3)O[C@H]1CO2,-0.192%
17,C/C=C/c1ccc([C@H]2[C@@H](CO)N(C(C)=O)[C@H]2CN(C)S(C)(=O)=O)cc1,-1.56%
18,CC(OC(=O)c1cc2ccccc2[nH]1)C(=O)N(C)c1ccccc1 (stereo unspecified),-1.83%
19,Cc1ccc(OCCCC(=O)NC(C)c2ccccc2)c(C)c1 (stereo unspecified),3.6%
20,CCC(=O)N1C[C@@H](C)[C@H](OC)CN(C)C(=O)c2ccc(NC(=O)c3ccc(F)cc3)cc2OC[C@@H]1C,-5.87%

row,Structure (SMILES),lysis activity
1,CO[C@H]1CN(C)C(=O)c2cc(NS(=O)(=O)CC(F)(F)F)ccc2OC[C@@H](C)N(Cc2nccs2)C[C@@H]1C,0.476%
2,OC[C@@H]1[C@@H](c2ccc(C#CC3(O)CCCC3)cc2)[C@@H]2CN(Cc3cncnc3)CCCCN12,-3.24%
3,N#C[C@H]1[C@H](c2ccc(-c3ccccc3)cc2)[C@@H](CO)N1C(=O)Cc1ccccc1,0.774%
4,CCCC#Cc1cnc2c(c1)C(=O)N([C@H](C)CO)C[C@H](C)[C@H](CN(C)C(=O)c1cnccn1)O2,-1.04%
5,CO[C@@H]1CN(C)C(=O)c2ccc(NS(C)(=O)=O)cc2OC[C@@H](C)N(CC2CC2)C[C@@H]1C,2.22%
6,COCC(=O)Nc1ccc2c(c1)C(=O)N(C)[C@@H]1CC[C@@H](CC(=O)NCc3cccc(F)c3)O[C@@H]1CO2,1.56%
7,C#CCN1C(Cc2ccccc2)C(=O)O[C@H](C2CCCCC2)[C@@H]1/C=C/C1CC1 (stereo partly specified),5.01%
8,O=C(C[C@H]1CC[C@@H]2[C@H](COC[C@@H](O)CN2C(=O)Nc2ccc(Cl)cc2)O1)NC1Cc2ccccc2C1,-3.01%
9,Cc1noc(C)c1NC(=O)N(C)C[C@@H]1Oc2ccc(NC(=O)Nc3cccc4ccccc34)cc2CC(=O)N([C@@H](C)CO)C[C@H]1C,41.1%
10,Cc1noc(C)c1NC(=O)Nc1ccc2c(c1)C(=O)N([C@@H](C)CO)C[C@H](C)[C@H](CN(C)S(=O)(=O)c1ccc(Cl)cc1)O2,96.2% (active)
11,COCC(=O)N(C)C[C@@H]1Oc2cc(C#CCC(C)C)ccc2S(=O)(=O)N([C@@H](C)CO)C[C@@H]1C,0.182%
12,COC(=O)C[C@H]1C[C@H]2c3cc(NC(=O)Nc4ccccc4F)ccc3O[C@H]2[C@H](CO)O1,11.5%
13,O=C(N[C@H]1CC[C@@H](CCNS(=O)(=O)c2ccccc2)O[C@H]1CO)c1cccnc1,-5.13%
14,COc1ccccc1S(=O)(=O)N[C@@H]1CC[C@@H](CCn2cc(C3CCCCC3)nn2)O[C@H]1CO,18.5%
15,COc1ccc(NC(=O)N(C)C[C@@H]2OCCCC[C@@H](C)Oc3ccc(NS(=O)(=O)c4c(C)noc4C)cc3C(=O)N([C@H](C)CO)C[C@@H]2C)cc1,-3%
16,C[C@@H]1CCCCO[C@H](CN(C)S(C)(=O)=O)[C@@H](C)CN([C@H](C)CO)C(=O)c2cc(NC(=O)Nc3ccc4c(c3)OCO4)ccc2O1,50.4%
17,Cc1cccc(S(=O)(=O)N2CC[C@@H]3[C@H]2c2cc(C#Cc4ccc(F)cc4)ccc2N[C@@H]3CO)c1,-3.22%
18,Cc1ccc(S(=O)(=O)N(C)C[C@H]2OCc3ccccc3-c3ccccc3C(=O)N([C@@H](C)CO)C[C@@H]2C)cc1,-0.134%
19,C[C@@H]1CN([C@H](C)CO)C(=O)CCCn2nncc2CO[C@@H]1CN(C)C,-1.91%
20,C[C@H]1CN([C@@H](C)CO)C(=O)c2cc(NS(C)(=O)=O)ccc2O[C@H]1CN(C)C(=O)Nc1ccc(C(F)(F)F)cc1,2.09%
